Screening results (PubChem)
Sampled rows, rich in hits. Any-hit rate of the full collection: about 2.5%.
Fh CTSL1 inh = counter-screen for PFM18AAP inhibitors: inhibitors of F. hepatica cathepsin L1 | 300,000 compounds, 0.49% hits | inhibition, % at 5.96 µM | recombinant F. hepatica cathepsin L1, Z-Leu-Arg-MCA fluorescence;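 active means inhibition above the mean of all tested compounds plus 3 SD, set per screening campaign, cut at about 17% in these data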;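 further: 0% = plate median of test compound wells and 100% = 1 µM Z-Phe-Ala-diazomethylketone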
GSTO1 counter = blocks human GSTO1 in RBBP9 counter-screen | P78417 | recombinant GSTO1, activity-based probe fluorescence polarization | inhibition, % at 5.96 µM | 300,000 compounds, 1.1% hits | AID 1974;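 active means inhibition above the campaign mean inhibition plus 3 SD, cut at about 35% in these data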;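 further: 0% = GSTO1-1 with DMSO and 100% = wells lacking GSTO1-1 enzyme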
Target sequence (P78417 whole entry, looked up): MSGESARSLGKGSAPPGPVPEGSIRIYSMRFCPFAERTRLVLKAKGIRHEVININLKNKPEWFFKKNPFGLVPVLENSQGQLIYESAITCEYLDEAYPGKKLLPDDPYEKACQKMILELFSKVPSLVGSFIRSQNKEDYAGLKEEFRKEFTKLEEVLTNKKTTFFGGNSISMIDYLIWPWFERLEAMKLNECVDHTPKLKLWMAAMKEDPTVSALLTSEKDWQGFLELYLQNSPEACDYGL
PRMT1 FP inh = blocks human protein arginine methyltransferase 1; Q99873; recombinant PRMT1, activity-based probe fluorescence polarization; inhibition, % at 2.79 µM; 370,000 compounds, 1.3% hits;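 active means inhibition above about 21% made by adding two undisclosed values, limit read from the data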
Target sequence (Q99873 whole entry, looked up): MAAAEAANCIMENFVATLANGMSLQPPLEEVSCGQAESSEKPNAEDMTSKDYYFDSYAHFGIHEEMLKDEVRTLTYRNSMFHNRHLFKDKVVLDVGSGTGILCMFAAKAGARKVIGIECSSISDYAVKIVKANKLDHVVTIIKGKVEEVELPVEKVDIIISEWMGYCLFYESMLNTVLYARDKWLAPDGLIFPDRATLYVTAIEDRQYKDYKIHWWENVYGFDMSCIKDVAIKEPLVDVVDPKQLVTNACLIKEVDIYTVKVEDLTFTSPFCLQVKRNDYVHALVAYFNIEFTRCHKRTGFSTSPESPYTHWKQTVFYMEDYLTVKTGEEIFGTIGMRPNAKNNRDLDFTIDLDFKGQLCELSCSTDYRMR
TDP2 absorb = blocks human TDP2 phosphodiesterase activity | inhibition, % at 12.8 µM | O95551 | 370,000 compounds, 0.34% hits | recombinant TDP2, T5PNP hydrolysis, p-nitrophenol absorbance 415 nm;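 active means inhibition above the mean of all tested compounds plus 3 SD, set per campaign, cut at about 25% in these data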;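 further: 0% = DMSO with enzyme and 100% = buffer with substrate but no TDP2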
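System: recombinant human TDP2 / Amount: 120 nM TDP2 per well / Also added: 5 mM T5PNP chromogenic substrate / Doses: 12.8 µM single point, 1% DMSO / Incubation: 2 h at 37 °C / Detection: p-Nitrophenol epi absorbance / Evaluation: % inhibition relative to enzyme-containing and enzyme-free wells / Repeats: singlicate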
PAD4 FP inh = inhibitors of human PAD4; Q9UM07; recombinant PAD4, RCA probe fluorescence polarization; inhibition, % at 6.36 µM; 330,000 compounds, 0.41% hits; AID 485272;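 active means percent inhibition above a cutoff equal to the mean of all tested compounds plus 3 SD, cut at about 15% in these data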;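 further: 0% = PAD4 with RCA probe and DMSO and 100% = probe without PAD4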
The depositor's hits bear a star; · = not tested or not shown.

SMILES	Fh CTSL1 inh	GSTO1 counter	PRMT1 FP inh	TDP2 absorb	PAD4 FP inh
Cc1nc(S(=O)(=O)c2ccc(Cl)cc2)c(NCc2ccccc2)o1	28.0*	5.4	-0.7	-8.6	-6.5
FC(F)(F)c1ccccc1NC(=S)OC1CCC12CCC(c1ccccc1)CC2 (stereo unspecified)	·	·	3.3	2.0	·
CCOc1ccc(NC(=O)CSc2nccn(-c3ccc4c(c3)OCCO4)c2=O)cc1	7.5	10.5	22.3*	-1.5	-4.3
O=C(CC(c1ccc(F)cc1)c1ccco1)N1CCOCC1 (stereo unspecified)	15.2	6.6	0.6	-4.3	-5.2
CC(C)N1CCN(Cc2nc(-c3ccccc3)cs2)CC1CCO (stereo unspecified)	20.3*	4.8	-4.8	9.6	-1.9
Oc1ccc(Cl)cc1-c1cc(-c2ccco2)[nH]n1	-1.1	-12.3	3.7	7.6	-11.2
O=S(=O)(c1ccccc1C(F)(F)F)N1CCN(CC(O)COc2ccccc2F)CC1 (stereo unspecified)	·	·	-2.1	6.7	·
Cc1ccc(Nc2n[nH]c(=S)s2)cc1F	·	·	21.5*	1.2	·
N#CCCn1cc(/C=N/NC(N)=S)c(-c2ccc(-c3ccccc3)cc2)n1	29.2*	-13.9	12.3	2.7	0.2
CC(C)C[C@H]1COc2cccc(N3CCCC3)c2S(=O)(=O)N1C	·	·	4.2	5.3	·
Oc1oc(-c2cccc3ccccc23)nc1/C=N/c1nccs1	22.4*	-5.2	1.6	0.7	-1.5
COc1cccc(NC(=O)Nc2c(-c3ccc(C(F)(F)F)cc3)nc3ncccn23)c1	·	·	-5.3	-10.5	·
COC(=O)[C@H](CC(C)C)N(CCCc1cn(Cc2ccccc2)nn1)S(=O)(=O)c1ccccc1Br	·	·	-2.2	-18.7	·
O=C(CSc1nnc(C2COc3ccccc3O2)o1)N1CCCC1 (stereo unspecified)	-5.4	8.5	23.2*	-6.2	-0.3
CCCCN(C(=O)c1cc(-c2ccco2)nc2ccccc12)c1c(N)n(CCCC)c(=O)[nH]c1=O	6.3	3.7	22.2*	10.8	-4.5
CCN(CC)C(=O)CP(=O)(c1ccccc1)c1ccccc1	4.7	1.5	-1.5	4.0	-4.0
CCOC(=O)c1cc(C#N)c(SCC(N)=O)[nH]c1=O	0.5	36.5*	5.2	12.9	-3.8
O=C1NCCCC2c3cc(O)c4ccccc4c3OC12N1CCCCC1 (stereo unspecified)	28.8*	80.6*	15.2	56.7*	33.6*
O=C1CCCC2=C1C(c1ccc(O)c(O)c1)c1c(ccc3ncccc13)N2 (stereo unspecified)	-6.7	75.3*	21.2*	-0.4	-9.3
NC(=O)c1nsc(C(=O)N(CC(=O)NC2CCCC2)c2cccc(C(F)(F)F)c2)c1N	20.4*	8.9	-2.1	12.2	-0.2
CC1CCN(C2=C(NS(=O)(=O)c3ccc(Cl)cc3)C(=O)c3ccccc3C2=O)CC1	3.1	31.1	-1.6	-0.8	-7.4
C1CN(c2nc(N3CCOCC3)nc(N3CCOCC3)n2)CCO1	5.8	-5.0	·	·	-5.1
COc1ccc(NCc2cc3cc(OC)ccc3[nH]c2=O)cc1	-0.2	9.4	21.3*	1.2	-7.5
CC(CC(=O)O)Nc1ccccc1O (stereo unspecified)	-4.8	48.3*	23.1*	6.8	-5.0
CCCN(CCC)C(=O)CC(c1ccc(F)cc1)c1ccco1 (stereo unspecified)	57.3*	5.7	6.4	0.1	-1.7
SMILES	Fh CTSL1 inh	GSTO1 counter	PRMT1 FP inh	TDP2 absorb	PAD4 FP inh
Cc1nn(-c2ccccc2)c(N2CCCC2)c1/C=C1\N=C(c2ccc(OC(C)C)cc2)OC1=O	74.0*	-0.7	-2.0	-4.4	-1.3
O=C(Cc1c[nH]c2ccccc12)Nc1ccc(Nc2cccnc2)c(-c2cc(F)cc(F)c2)c1	·	·	0.1	-0.5	·
O=C(Nc1cccc(C(F)(F)F)c1)OCCCN1CCC2(CCC(c3ccccc3)CC2)C1=O (stereo unspecified)	·	·	-5.8	-10.2	·
CC(=O)Nc1ccccc1O	2.5	4.5	-1.2	1.8	-3.6
Cc1ccc(S(=O)(=O)N(C)CC(=O)N2CCN(C(=O)c3ccco3)CC2)cc1	0.2	1.6	-0.4	4.1	-3.0
COc1ccc(CCC(=O)Nc2c(-c3ccc(N(C)C)cc3)[nH][nH]c2=O)cc1	·	·	6.2	60.1*	·
COc1ccc(CNC(=O)O[C@H]2CC[C@@]34CCCN3C(=O)CCC[C@H]4C2)cc1	·	·	-5.0	1.8	·
COc1ccc(CN2C(C(=O)NC3CCCC3)CSCCS2(=O)=O)cc1 (stereo unspecified)	·	·	1.8	2.1	·
S=C1Cc2ccccc2N1	·	·	34.8*	15.3	·
COC(=O)[C@]12C[C@H](CC(=O)NCc3cccc4ccccc34)C(=O)N(CCC3=CCCCC3)C1=C[C@H](C1CCCC1)O[C@@H]2C	·	·	-2.6	-7.0	·
COC1=C(Br)C(=O)c2nc(C)ccc2C1=O	·	·	28.2*	25.3*	·
Nc1ccccc1Nc1ccccc1	18.6*	7.7	5.6	-1.3	-2.9
Cc1nc(N2CCCC2)c2nnn(Cc3ccccc3Cl)c2n1	17.5*	8.2	0.8	0.5	-4.9
COc1ccc(N(C(=O)CCl)C(C(=O)NC2CCCCC2)c2cccnc2)cc1 (stereo unspecified)	8.2	98.3*	1.4	3.7	1.7
COc1ccc(/C=C(/NC(=O)c2ccccc2)C(=O)N/N=C/c2ccncc2)cc1	4.9	-2.3	-2.3	-1.3	-0.2
CCOC(=O)N1CCN(C(=O)CSc2nnc(C3COc4ccccc4O3)o2)CC1 (stereo unspecified)	-2.1	-1.2	4.4	9.1	-3.0
CCOC(=O)N1CCC(NC(=O)CSCc2nc(-c3ccc(OC)cc3)oc2C)CC1	-1.8	-2.3	0.2	5.6	0.5
COc1ccc(-c2cc(C(=O)N(C3CCCCC3)C3CCCCC3)no2)cc1	·	·	3.2	4.4	·
Oc1ccc(N2CCN(Cc3cc4c(cc3Br)OCCO4)CC2)cc1	-0.9	1.6	23.4*	-3.3	1.9
O=c1c2ccccc2sn1-c1cc(S(=O)(=O)N2CCOCC2)ccc1N1CCOCC1	-4.5	-1.1	88.4*	2.5	6.9
CCC(=O)NNc1nc2c(F)cc(F)cc2s1	2.2	3.8	-1.8	10.6	1.3
CCOC(=O)N1CCN(C(=O)Nc2cccc3ccccc23)CC1	17.4*	-0.2	-1.0	-3.3	-0.9
CCCn1c(CNc2ccccc2O)nc2ccccc21	1.6	34.8*	4.5	0.8	4.5
CCc1ccc(N2C(=O)C(Cl)=C(N3CCOCC3)C2=O)cc1	32.3*	9.4	15.0	-0.1	1.4
COCCn1c(SCC(=O)N2CCOCC2)nnc1-c1ccco1	-1.8	1.5	5.2	-5.3	4.7
CC(C)C(C#CC1CC1)NCc1ccc2c(c1)OCO2 (stereo unspecified)	·	·	1.5	-9.4	·
C=CCN1[C@H](CC(C)C)COc2cc(N3CCSCC3)ccc2S1(=O)=O	·	·	6.8	-3.9	·
